Measured values from ChEMBL document CHEMBL5038617, “1,2,4-Triazole-3-thione compounds with a 4-ethyl alkyl/aryl sulfide substituent are broad-spectrum metallo-β-lactamase inhibitors with re-sensitization activity” (Eur J Med Chem, 2021).
pIC50, pKi: −log10 of the molar value.

Experiments:
[1] = Inhibition of bacterial Metallo-beta-lactamase VIM-1 (unknown origin) assessed as substrate hydrolysis using meropenem as substrate by UV-visible spectrometry analysis; parameters: species or system Bacteria
Outline: (§1)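 Purified MBL enzyme at 1–70 nM final, in 50 mM HEPES pH 7.5 at 30 °C with 0.5% DMSO. Reporter substrate 150 µM imipenem or meropenem; hydrolysis read at 300 nm. […] Ki measured when inhibition exceeded 75%, by competitive-model v0/vi vs [I] slope or Dixon plot. Some runs used 10 min enzyme–inhibitor preincubation. Triplicate.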

[2] = system: Bacteria; assay: Inhibition of bacterial Metallo-beta-lactamase VIM-2 (unknown origin) assessed as substrate hydrolysis at 100 uM using meropenem as substrate by UV-visible spectrometry analysis; outline: as §1
[3] = Inhibition of bacterial Metallo-beta-lactamase VIM-4 (unknown origin) assessed as substrate hydrolysis using meropenem as substrate by UV-visible spectrometry analysis; parameters: species or system Bacteria; outline: as §1
[4] = system: Bacteria; assay: Inhibition of bacterial New Delhi metallo-beta-lactamase 1 (unknown origin) assessed as substrate hydrolysis at 100 uM using meropenem as substrate by UV-visible spectrometry analysis; outline: as §1
[5] = system: Bacteria; assay: Inhibition of bacterial Metallo-beta-lactamase IMP-1 (unknown origin) assessed as substrate hydrolysis at 100 uM using meropenem as substrate by UV-visible spectrometry analysis; outline: as §1
[6] = system: Klebsiella pneumoniae; assay: Synergistic antibacterial activity against Klebsiella pneumonia 7023 clinical isolate strain producing Metallo-beta-lactamase VIM-1 assessed as meropenem MIC in presence of meropenem incubated for 24 hrs by broth microdilution method; format: functional
Outline: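 CLSI broth microdilution in Mueller-Hinton broth with 5 × 10^4 CFU/well. Meropenem two-fold serial dilutions tested with and without inhibitor fixed at 32 µg/mL, inhibitor added before antibiotic. DMSO ≤1%. […] Growth controls included. Triplicate.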

[7] = system: Klebsiella pneumoniae; assay: Synergistic antibacterial activity against Klebsiella pneumonia VA 416/02 clinical isolate strain producing Metallo-beta-lactamase VIM-4 assessed as meropenem MIC in presence of meropenem incubated for 24 hrs by broth microdilution method; conditions: VA 416/02, 24 h
[8] = system: Bacteria; assay: Inhibition of bacterial Metallo-beta-lactamase VIM-1 (unknown origin) assessed as substrate hydrolysis at 100 uM using meropenem as substrate by UV-visible spectrometry analysis; outline: as §1
[9] = system: Bacteria; assay: Inhibition of bacterial Metallo-beta-lactamase VIM-4 (unknown origin) assessed as substrate hydrolysis at 100 uM using meropenem as substrate by UV-visible spectrometry analysis; outline: as §1
[10] = Inhibition of bacterial New Delhi metallo-beta-lactamase 1 (unknown origin) assessed as substrate hydrolysis using meropenem as substrate by UV-visible spectrometry analysis; parameters: species or system Bacteria; outline: as §1
[11] = Inhibition of bacterial Metallo-beta-lactamase VIM-2 (unknown origin) assessed as substrate hydrolysis using meropenem as substrate by UV-visible spectrometry analysis; parameters: species or system Bacteria; outline: as §1
[12] = Inhibition of bacterial Metallo-beta-lactamase IMP-1 (unknown origin) assessed as substrate hydrolysis using meropenem as substrate by UV-visible spectrometry analysis; parameters: species or system Bacteria; outline: as §1
[13] = system: HeLa; assay: Cytotoxicity against human HeLa cells assessed as LDH release measured after 24 hrs by CytoTox96 nonradioactive assay; format: functional, cell-based
Outline: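 HeLa cells (20,000/well) incubated 24 h at 37 °C, 5% CO2 in DMEM with 10% FBS, 4.5 mg/mL glucose and 2 mM L-glutamine, with compound up to 250 µM. LDH release measured. Medium-only control and Triton X-100 maximum-release control included. % cytotoxicity = 100 × sample/maximum release. IC50 taken as 50% cytotoxicity.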

[14] = system: A549; assay: Cytotoxicity against human A549 cells assessed as cell viability measured after 48 hrs by RealTime-glo MT assay; format: functional, cell-based; conditions: A549, 48 h
Outline: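 A549 cells incubated up to 48 h in DMEM with varying compound concentrations. Viable cell number read by bioluminescent real-time viability assay (NanoLuc luciferase with cell-permeant prosubstrate). Viability expressed relative to DMSO-only control culture, and IC50 derived.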

[15] = Cytotoxicity against human PBMC cells assessed as cell viability measured after 24 hrs by flowcytometry method; format: toxicity, cell-based; conditions: for IC50 at 24 h: human, PBMC cells
Outline: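 PBMC from four individual donors were isolated by density centrifugation, frozen, thawed and resuspended at 1.10e6/mL in RPMI with 10% FBS. Compound added from 20 mM DMSO stock by serial dilution in RPMI; final concentrations 500–7.8 µM, in duplicate. After 24 h, live cells counted by flow cytometry using FSC/SSC gating. IC50 calculated for each donor.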

[16] = system: Bacteria; assay: Inhibition of bacterial Metallo-beta-lactamase IMP-1 (unknown origin) assessed as substrate hydrolysis at 25 uM using meropenem as substrate by UV-visible spectrometry analysis; outline: as §1
[17] = system: Bacteria; assay: Inhibition of bacterial Metallo-beta-lactamase VIM-2 (unknown origin) assessed as substrate hydrolysis at 25 uM using meropenem as substrate by UV-visible spectrometry analysis; outline: as §1
[18] = system: Bacteria; assay: Inhibition of bacterial Metallo-beta-lactamase VIM-4 (unknown origin) assessed as substrate hydrolysis at 25 uM using meropenem as substrate by UV-visible spectrometry analysis; outline: as §1
[19] = system: Bacteria; assay: Inhibition of bacterial Metallo-beta-lactamase VIM-1 (unknown origin) assessed as substrate hydrolysis at 25 uM using meropenem as substrate by UV-visible spectrometry analysis; outline: as §1

Compound	pKi [1]	pKi [3]	inhibition [4] [%]	inhibition [5] [%]	MIC [6] [µg/mL]	MIC [7] [µg/mL]	pKi [10]	pKi [11]	pKi [12]	further results
Cc1nnc(SCCn2c(-c3ccccc3)n[nH]c2=S)s1	5.66	5.53	< 30	< 30	2	2	–	–	–	inhibition [2]: 56%
FC(F)(F)c1cc(SCCn2c(-c3ccccc3)n[nH]c2=S)c2ccccc2n1	–	–	–	< 30	–	–	4.89	–	–	inhibition [8]: 37%; inhibition [2]: < 30%; inhibition [9]: < 30%
Fc1ccc(CSCCn2c(-c3ccccc3)n[nH]c2=S)cc1	5.65	5.95	–	–	8	2	4.82	6.08	5.02	–
S=c1[nH]nc(-c2ccccc2)n1CCOCc1ccccc1	5.99	5.69	33	42	4	2	–	5.50	–	–
S=c1[nH]nc(-c2ccccc2)n1CCCSc1ccccc1	5.53	5.31	42	46	2	1	–	5.87	–	–
O=[N+]([O-])c1ccccc1CSCCn1c(-c2ccccc2)n[nH]c1=S	6.32	6.25	–	72	2	1	4.88	6.24	4.72	–
S=c1[nH]nc(-c2ccccc2)n1CCSc1nc2ccccc2s1	–	–	< 30	47	–	–	–	–	–	inhibition [8]: < 30%; inhibition [2]: 30%; inhibition [9]: 44%
COc1ccc(O)c(-c2n[nH]c(=S)n2CCSCc2ccccc2)c1	6.74	6.22	46	63	2	2	–	5.78	–	–
S=c1[nH]nc(-c2ccccc2)n1CCSc1nc(-c2ccccc2)n[nH]1	–	–	< 30	32	–	–	–	–	–	inhibition [8]: < 30%; inhibition [2]: 44%; inhibition [9]: 52%
Fc1ccc(CSCCn2c(-c3ccccc3)n[nH]c2=S)c(F)c1	5.88	5.93	–	–	2	1	4.92	6.03	5.06	–
S=c1[nH]nc(-c2ccccc2)n1CCSc1ccccc1	5.90	6.27	–	–	1	1	4.96	5.80	5.47	–
O=C(O)CCSCCn1c(-c2ccccc2)n[nH]c1=S	5.70	5.70	59	67	2	1	–	5.72	–	–
S=c1[nH]nc(-c2cccc(-c3ccccc3)c2)n1CCSCc1ccccc1	–	6.05	< 30	–	16	16	–	–	–	inhibition [16]: 21%; inhibition [17]: < 15%
O=[N+]([O-])c1ccc(CSCCn2c(-c3ccccc3)n[nH]c2=S)cc1	6.37	6.06	–	–	2	1	4.95	5.89	5.44	–
S=c1[nH]nc(-c2ccccc2-c2ccccc2)n1CCSCc1ccccc1	–	–	< 30	35	–	–	–	–	–	inhibition [2]: < 30%
S=c1[nH]nc(-c2ccc(-c3ccccc3)cc2)n1CCSCc1ccccc1	–	–	< 30	60	–	–	–	–	–	inhibition [2]: < 30%; inhibition [18]: < 15%; inhibition [19]: < 15%
O=C(O)CSCCn1c(-c2ccccc2)n[nH]c1=S	5.63	6.15	40	< 30	2	4	–	6.09	–	–
S=c1[nH]nc(-c2ccc(OCc3ccccc3)cc2)n1CCSCc1ccccc1	5.65	5.98	< 30	60	–	–	–	–	–	inhibition [2]: < 30%
S=c1[nH]nc(Cc2ccc3ccccc3c2)n1CCSCc1ccccc1	–	–	< 30	70	–	–	–	–	–	inhibition [2]: < 30%; inhibition [18]: 23%; inhibition [19]: < 15%

Now from value to molecule, other results behind:

pKi [1]	pKi [3]	inhibition [4] [%]	inhibition [5] [%]	MIC [6] [µg/mL]	MIC [7] [µg/mL]	pKi [10]	pKi [11]	pKi [12]	Compound	further results
5.86	6.68	–	56	4	2	4.69	6.43	–	O=C(O)C(CSCCn1c(-c2cccc(-c3ccccc3)c2)n[nH]c1=S)c1ccccc1 (stereo not drawn)	–
6.32	6.66	–	–	2	4	5.22	6.22	4.46	O=C(O)C(CSCCn1c(-c2ccccc2)n[nH]c1=S)c1ccccc1 (stereo not drawn)	pIC50 [13]: < 3.60
6.32	6.60	< 30	< 30	8	16	–	6.00	–	S=c1[nH]nc(-c2ccccc2)n1CCSc1cccc2ccccc12	–
6.34	6.37	–	–	2	1	4.68	5.75	4.75	S=c1[nH]nc(-c2ccccc2)n1CCSCCc1ccccc1	–
6.24	6.60	–	62	1	4	4.92	6.68	–	O=[N+]([O-])c1ccc(O)c(CSCCn2c(-c3ccccc3)n[nH]c2=S)c1	pIC50 [13]: < 3.60; pIC50 [14]: 3.90; IC50 at 24 h [15]: > 500 µM
6.23	6.49	–	–	1	2	4.92	6.55	4.92	Fc1ccccc1CSCCn1c(-c2ccccc2)n[nH]c1=S	pIC50 [13]: 3.78; IC50 at 24 h [15]: 175 µM
6.64	6.60	75	–	2	1	4.55	6.47	5.04	Cn1cccc1-c1n[nH]c(=S)n1CCSCc1ccccc1	pIC50 [13]: < 3.60; pIC50 [14]: < 3.60; IC50 ([15]; pbmc): Non-Toxic
6.33	6.39	–	–	4	2	4.79	5.94	4.65	Nc1ccccc1SCCn1c(-c2ccccc2)n[nH]c1=S	–
6.40	6.30	–	–	4	2	4.89	6.10	4.36	Cc1ccccc1-c1n[nH]c(=S)n1CCSCc1ccccc1	pIC50 [13]: 3.92
5.78	6.68	40	30	4	2	–	6.72	–	O=C(O)C(SCCn1c(-c2ccccc2)n[nH]c1=S)c1ccccc1 (stereo not drawn)	–
